From PubChem BioAssay AID493234 (Broad Institute, 2011)
Several values for one entry are separate records, joined by “and”; a condition that tells them apart may be missing. Identical values can stand only once. Activity calls are given as the source filed them.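 The calls were made as follows: active = fitted curve rises to an activation of 500 at or below the top valid dose; inactive = the rest, including activity in the falling direction.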

System: U2OS HRE-luciferase, zinc medium, luminescence
Assay: HRE reporter activators under added zinc – cell-based, U2OS, luminescence, dry powder, set 2, mechanism study for HIF pathway activator project, dose response (AID 493234)
Conditions: not given
How it was run: (§1)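 Measured by: Steady-Glo luminescence; material: human U2OS osteosarcoma cells stably expressing 3×HRE-driven luciferase reporter; also added: zinc sulfate at 50 µM final; schedule: 24 h pre-growth, 24 h compound treatment; compound dosing: 8 concentrations, 3-fold dilution steps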
`COc1cccc(CNc2nc(-c3ccccn3)nnc2-c2ccccc2)c1` showed an AC500 of 3.92 µM.
With `CN1CCN(c2nc(-c3ccccn3)nnc2-c2ccccc2)CC1` the AC500 was 15.8 µM.
`c1ccc(-c2nnc(-c3ccccn3)nc2N2CCN(c3ccncc3)CC2)cc1` gave an AC500 of 15.3 µM.
In the case of `OCCCNc1nc(-c2ccccn2)nnc1-c1ccccc1`, the AC500 is reported as 22.9 µM.
`C[C@@H](Nc1nc(-c2ccccn2)nnc1-c1ccccc1)C1CCCCC1` gave an AC500 of 6.94 µM.
For `c1ccc(-c2nnc(-c3ccccn3)nc2NCC2CCOCC2)cc1`, the AC500 was 18.8 µM.
`c1ccc(-c2ccc(CNc3nc(-c4ccccn4)nnc3-c3ccccc3)cc2)cc1` showed an AC500 of 3.41 µM.
Compound `c1ccc(CCNc2nc(-c3ccccn3)nnc2-c2ccccc2)cc1` has an AC500 of 7.94 µM.
Compound `Cc1ccc(CNc2nc(-c3ccccn3)nnc2-c2ccccc2)cc1C` has an AC500 of 2.19 µM.
`CCCCNC(=O)c1cc(-c2ccccc2)on1` gave an AC500 of 32.2 µM.
For `CC(Nc1nc(-c2ccccn2)nnc1-c1ccccc1)c1ccccc1` (configuration not stated), the AC500 was 9.22 µM.
In the case of `c1ccc(CNc2nc(-c3ccccn3)nnc2-c2ccccc2)cc1`, the AC500 is reported as 6.89 µM.
With `CC(C)(C)CCNc1nc(-c2ccccn2)nnc1-c1ccccc1` the AC500 was 4.65 µM and 2.47 µM.
`Clc1cccc(CNc2nc(-c3ccccn3)nnc2-c2ccccc2)c1` gave an AC500 of 2 µM.
Compound `O=C(NCCCn1ccnc1)c1cc(-c2ccccc2)on1` has an AC500 of 16.4 µM.
In the case of `c1ccc(-c2nnc(-c3ccccn3)nc2NCC2CCCCC2)cc1`, the AC500 is reported as 5.43 µM.
In the case of `c1ccc(-c2nnc(-c3ccccn3)nc2N2CCC(c3ccccc3)C2)cc1` (configuration not stated), the AC500 is reported as 3.01 µM.
Work on `c1ccc(-c2cccc(CNc3nc(-c4ccccn4)nnc3-c3ccccc3)c2)cc1` yielded an AC500 of 3.69 µM.
`C=CCNc1nc(-c2ccccn2)nnc1-c1ccccc1` gave an AC500 of 15 µM.
In the case of `c1ccc(-c2nnc(-c3ccccn3)nc2N2CCC(N3CCOCC3)CC2)cc1`, the AC500 is reported as 16.2 µM.
`CN(C)c1nc(-c2ccccn2)nnc1-c1ccccc1` gave an AC500 of 20.2 µM.
`O=C(NCCCCO)c1cc(-c2ccccc2)on1` gave an AC500 of 12.1 µM.
Compound `c1ccc(-c2nnc(-c3ccccn3)nc2N2CCC(C3CCCCC3)C2)cc1` (configuration not stated) has an AC500 of 6.32 µM.
In the case of `CC(C)(C)c1ccc(CNc2nc(-c3ccccn3)nnc2-c2ccccc2)cc1`, the AC500 is reported as 2.89 µM.
For `c1ccc(-c2nnc(-c3ccccn3)nc2NCCN2CCOCC2)cc1`, the AC500 was 15.7 µM.
With `COc1ccc(CNc2nc(-c3ccccn3)nnc2-c2ccccc2)cc1` the AC500 was 5.26 µM.
In the case of `Cc1ccccc1CNc1nc(-c2ccccn2)nnc1-c1ccccc1`, the AC500 is reported as 7.16 µM.
In the case of `c1ccc(-c2nnc(-c3ccccn3)nc2NCCc2ccccn2)cc1`, the AC500 is reported as 18 µM.
With `c1ccc(-c2nnc(-c3ccccn3)nc2NCc2ccccn2)cc1` the AC500 was 20.8 µM.
For `C[C@H](Nc1nc(-c2ccccn2)nnc1-c1ccccc1)C1CCCCC1`, the AC500 was 5.01 µM.
Compound `Cc1cccc(CNc2nc(-c3ccccn3)nnc2-c2ccccc2)c1` has an AC500 of 6.47 µM.
`Cc1cccc(Nc2nc(-c3ccccn3)nnc2-c2ccccc2)n1` showed an AC500 of 13.2 µM.
`Cc1ccc(CNc2nc(-c3ccccn3)nnc2-c2ccccc2)cc1` gave an AC500 of 7.26 µM.
With `c1ccc(-c2nnc(-c3ccccn3)nc2NCC2CC2)cc1` the AC500 was 16.1 µM.
For `C[C@@H](Nc1nc(-c2ccccn2)nnc1-c1ccccc1)c1ccccc1`, the AC500 was 6.17 µM.
With `c1ccc(-c2nnc(-c3ccccn3)nc2NCc2cccnc2)cc1` the AC500 was 19 µM.
`Cc1ccc(Nc2nc(-c3ccccn3)nnc2-c2ccccc2)cn1` gave an AC500 of 17.8 µM.
Compound `c1ccc(-c2nnc(-c3ccccn3)nc2NCCCN2CCOCC2)cc1` has an AC500 of 16 µM.
`OCC1CCN(c2nc(-c3ccccn3)nnc2-c2ccccc2)CC1` showed an AC500 of 21.1 µM.

System: not listed separately
Assay: as above
Conditions: U2OS HRE-luciferase, zinc medium, luminescence; at 38 µM (top of the series)
How it was run: as §1
With `Cc1ccc(CNC(=O)c2cc(-c3ccccc3)on2)cc1` the activation was -6.78% (inactive).
For `Cc1ccc(NC(=O)c2cc(-c3ccccc3)on2)cn1`, the activation was 20.6% (inactive).
In the case of `O=C(c1cc(-c2ccccc2)on1)N1CCC(N2CCOCC2)CC1`, the activation is reported as 1.96% (inactive).
With `CC(C)(C)OC(=O)N1CCN(Cc2ccc(O)c3ncccc23)CC1` the activation was 4.29% (inactive).
In the case of `O=C(NC1CCc2ccccc2C1)c1cc(-c2ccccc2)on1` (configuration not stated), the activation is reported as -5.89% (inactive).
In the case of `O=C(c1cc(-c2ccccc2)on1)N1CCc2cccnc21`, the activation is reported as 3.59% (inactive).
With `c1ccc(-c2nnc(-c3ccccn3)nc2Nc2nc3ccccc3s2)cc1` the activation was -16.5% (inactive).
For `O=C(c1cc(-c2ccccc2)on1)N1CCC(N2CCCC2)CC1`, the activation was 4.99% (inactive).
In the case of `Oc1ccc(CN2CCc3ccccc3C2)c2cccnc12`, the activation is reported as -19.3% (inactive) and -19.9% (inactive).
For `Oc1ccc(CNC2CCc3ccccc32)c2cccnc12` (configuration not stated), the activation was -23.4% (inactive).
With `Cn1c(-c2ccccc2)cnc1Nc1nc(-c2ccccn2)nnc1-c1ccccc1` the activation was 109% (inactive).
In the case of `c1ccc(-c2cnc(Nc3nc(-c4ccccn4)nnc3-c3ccccc3)s2)cc1`, the activation is reported as 19.5% (inactive).
In the case of `O=C(NCC1CCCCC1)c1cc(-c2ccccc2)on1`, the activation is reported as 52.6% (inactive).
With `CN(C)CCNC(=O)c1cc(-c2ccccc2)on1` the activation was 9.51% (inactive).
With `Cc1cccc(NC(=O)c2cc(-c3ccccc3)on2)n1` the activation was 24.2% (inactive).
With `c1ccc(-c2csc(Nc3nc(-c4ccccn4)nnc3-c3ccccc3)n2)cc1` the activation was 86.1% (inactive).
For `O=C(NC1Cc2ccccc2C1)c1cc(-c2ccccc2)on1`, the activation was 56% (inactive).
In the case of `Cc1cccc(CNC(=O)c2cc(-c3ccccc3)on2)c1`, the activation is reported as -0.529% (inactive).
In the case of `Oc1ccc(CN2CCC3CCCCC3C2)c2cccnc12` (configuration not stated), the activation is reported as 275% (inactive).
With `Oc1ccc(CNC2Cc3ccccc3C2)c2cccnc12` the activation was 217% (inactive).
In the case of `OCC1CCN(Cc2ccc(O)c3ncccc23)CC1`, the activation is reported as 12.5% (inactive).
For `O=C(Nc1nc2ccccc2s1)c1cc(-c2ccccc2)on1`, the activation was 14.8% (inactive).
In the case of `O=C(Nc1cnc2ccccc2c1)c1cc(-c2ccccc2)on1`, the activation is reported as 10.1% (inactive).
With `O=C(Nc1ccc2ccccc2n1)c1cc(-c2ccccc2)on1` the activation was -7.7% (inactive).
For `N#CC1(c2ccccc2)CCN(Cc2ccc(O)c3ncccc23)CC1`, the activation was 27.6% (inactive).
For `O=C(c1cc(-c2ccccc2)on1)N1CCC(CO)CC1`, the activation was -4.31% (inactive).
In the case of `c1ccc(-c2nnc(Nc3nc(-c4ccccn4)nnc3-c3ccccc3)s2)cc1`, the activation is reported as 141% (inactive).
With `O=C(Nc1nnc(-c2ccccc2)s1)c1cc(-c2ccccc2)on1` the activation was 4.85% (inactive).
In the case of `Oc1ccc(CN2CCC(Cc3ccccc3)CC2)c2cccnc12`, the activation is reported as -5.34% (inactive).
With `O=C(NCCN1CCCCC1)c1cc(-c2ccccc2)on1` the activation was 32.2% (inactive).
In the case of `O=C(c1cc(-c2ccccc2)on1)N1CCN(c2ccncc2)CC1`, the activation is reported as -5.2% (inactive).
In the case of `O=C(NCCCN1CCOCC1)c1cc(-c2ccccc2)on1`, the activation is reported as 449% (inactive).
In the case of `O=C(Nc1ncc2ccccc2n1)c1cc(-c2ccccc2)on1`, the activation is reported as 34.5% (inactive).
With `O=C(Nc1cn2ccccc2n1)c1cc(-c2ccccc2)on1` the activation was 7.47% (inactive).
In the case of `CC1CN(Cc2ccc(O)c3ncccc23)CC(C)O1` (configuration not stated), the activation is reported as -5.99% (inactive).
For `CN1CCN(C(=O)c2cc(-c3ccccc3)on2)CC1`, the activation was -12.5% (inactive).
For `O=C(NCC1CC1)c1cc(-c2ccccc2)on1`, the activation was 386% (inactive).
In the case of `Cn1c(-c2ccccc2)cnc1NC(=O)c1cc(-c2ccccc2)on1`, the activation is reported as 9.13% (inactive).
In the case of `Cn1c(NC(=O)c2cc(-c3ccccc3)on2)nc2ccccc21`, the activation is reported as -0.203% (inactive).
In the case of `COc1ccccc1N1CCN(Cc2ccc(O)c3ncccc23)CC1`, the activation is reported as -1.45% (inactive).
With `O=C(NCc1ccccc1)c1cc(-c2ccccc2)on1` the activation was 32.9% (inactive).
In the case of `O=C(Nc1nc(-c2ccccc2)cs1)c1cc(-c2ccccc2)on1`, the activation is reported as -1.71% (inactive).
For `CC(C)(C)CCNC(=O)c1cc(-c2ccccc2)on1`, the activation was 247% (inactive).
For `O=C(NCCCO)c1cc(-c2ccccc2)on1`, the activation was 325% (inactive).
For `c1ccc(-c2nnc(-c3ccccn3)nc2Nc2cnc3ccccc3n2)cc1`, the activation was -25.9% (inactive).
With `Cc1ccccc1CNC(=O)c1cc(-c2ccccc2)on1` the activation was 15.2% (inactive).
For `O=C(NCCN1CCOCC1)c1cc(-c2ccccc2)on1`, the activation was 430% (inactive).
For `O=C(Nc1ncc(-c2ccccc2)o1)c1cc(-c2ccccc2)on1`, the activation was -4.08% (inactive).
